From ChEMBL document CHEMBL2040765, “Synthesis and anticancer activity of a series of norcantharidin analogues” (2012)

What was measured:
Assay type in all cases: functional
[1] = Growth inhibition of human SJ-G2 cells after 72 hrs y MTT assay; conditions: SJ-G2, 72 h
How it was run: (§1)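 Cells kept in DMEM with 10% FBS, 10 mM sodium bicarbonate, penicillin, streptomycin and 4 mM glutamine at 37 °C under 5% CO2. Log-phase cells were plated in duplicate at 2500–4000 cells/well. After 24 h, compound in medium was added; analogue stocks were 40 mM in DMSO. Growth was read after 72 h by MTT absorbance at 540 nm in dose-response testing.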

DU-145 [2] = assay: Growth inhibition of human DU145 cells after 72 hrs y MTT assay; conditions: DU-145, 72 h; how it was run: as §1
HT-29 [3] = assay: Growth inhibition of human HT-29 cells after 72 hrs y MTT assay; conditions: HT-29, 72 h; how it was run: as §1
A2780 [4] = assay: Growth inhibition of human A2780 cells after 72 hrs y MTT assay; conditions: A2780, 72 h; how it was run: as §1
MCF7 [5] = assay: Growth inhibition of human MCF7 cells after 72 hrs y MTT assay; conditions: MCF7, 72 h; how it was run: as §1
A-431 [6] = assay: Growth inhibition of human A431 cells after 72 hrs y MTT assay; conditions: A-431, 72 h; how it was run: as §1
SW480 [7] = assay: Growth inhibition of human SW480 cells after 72 hrs y MTT assay; conditions: SW480, 72 h; how it was run: as §1
[8] = Growth inhibition of human BE(2)-C cells after 72 hrs y MTT assay; how it was run: as §1
NCI-H460 [9] = assay: Growth inhibition of human H460 cells after 72 hrs y MTT assay; conditions: NCI-H460, 72 h; how it was run: as §1
[10] = Growth inhibition of human SJ-G2 cells at 100 uM after 72 hrs y MTT assay; conditions: for inhibition of growth at 100 µM: Homo sapiens, SJ-G2, 72 h, read-out: GI
How it was run: (§2)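 Log-phase cells in supplemented DMEM (10% FBS, 4 mM glutamine, antibiotics; 37 °C, 5% CO2) were plated in duplicate at 2500–4000 cells/well. Compound was added 24 h later at a fixed 100 µM, from 40 mM DMSO stocks. After 72 h, MTT absorbance was read at 540 nm and expressed as percent growth inhibition; 100% means total inhibition.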

NCI-H460 [11] = assay: Growth inhibition of human H460 cells at 100 uM after 72 hrs y MTT assay; conditions: for inhibition of growth at 100 µM: Homo sapiens, NCI-H460, 72 h, read-out: GI; how it was run: as §2
A-431 [12] = assay: Growth inhibition of human A431 cells at 100 uM after 72 hrs y MTT assay; conditions: for inhibition of growth at 100 µM: Homo sapiens, A-431, 72 h, read-out: GI; how it was run: as §2
A2780 [13] = assay: Growth inhibition of human A2780 cells at 100 uM after 72 hrs y MTT assay; conditions: for inhibition of growth at 100 µM: Homo sapiens, A2780, 72 h, read-out: GI; how it was run: as §2
HT-29 [14] = assay: Growth inhibition of human HT-29 cells at 100 uM after 72 hrs y MTT assay; conditions: for inhibition of growth at 100 µM: Homo sapiens, HT-29, 72 h, read-out: GI; how it was run: as §2
DU-145 [15] = assay: Growth inhibition of human DU145 cells at 100 uM after 72 hrs y MTT assay; conditions: for inhibition of growth at 100 µM: Homo sapiens, DU-145, 72 h, read-out: GI; how it was run: as §2
[16] = Growth inhibition of human BE(2)-C cells at 100 uM after 72 hrs y MTT assay; conditions: for inhibition of growth at 100 µM: Homo sapiens, BE(2)-C, 72 h, read-out: GI; how it was run: as §2
SW480 [17] = assay: Growth inhibition of human SW480 cells at 100 uM after 72 hrs y MTT assay; conditions: for inhibition of growth at 100 µM: Homo sapiens, SW480, 72 h, read-out: GI; how it was run: as §2
MCF7 [18] = assay: Growth inhibition of human MCF7 cells at 100 uM after 72 hrs y MTT assay; conditions: for inhibition of growth at 100 µM: Homo sapiens, MCF7, 72 h, read-out: GI; how it was run: as §2

SMILES | GI50 (DU-145 [2]) | GI50 (HT-29 [3]) | GI50 (A2780 [4]) | GI50 (MCF7 [5]) | GI50 (A-431 [6]) | GI50 (SW480 [7]) | GI50 (NCI-H460 [9]) | GI50 [1] | GI50 [8] | also measured
O=C1O[C@H](O)[C@@H]2[C@H]1[C@H]1CC[C@@H]2O1 | > 100 µM | 14 µM | > 100 µM | > 100 µM | > 100 µM | > 100 µM | > 100 µM | 15 µM | 28 µM | 
C#CCCCCO[C@H]1OC(=O)[C@H]2[C@@H]1[C@@H]1CC[C@H]2O1 | > 100 µM | 51 µM | > 100 µM | > 100 µM | > 100 µM | > 100 µM | > 100 µM | 55 µM | > 100 µM | 
CCCCCCO[C@@H]1OC(=O)[C@H]2[C@@H]1[C@@H]1CC[C@H]2O1 | > 100 µM |  | > 100 µM | > 100 µM | > 100 µM | > 100 µM | > 100 µM |  | > 100 µM | 
CCCCCCCCO[C@H]1OC(=O)[C@H]2[C@@H]1[C@@H]1CC[C@H]2O1 | 86 µM | 40 µM | 28 µM | 36 µM | 72 µM | 49 µM | > 100 µM | 45 µM | 51 µM | 
O=C1O[C@H](OC2CCCCC2)[C@@H]2[C@H]1[C@H]1CC[C@@H]2O1 | > 100 µM | 45 µM | > 100 µM | > 100 µM | > 100 µM | > 100 µM | > 100 µM | 41 µM | > 100 µM | 
CC1OC1CO[C@@H]1OC(=O)[C@H]2[C@@H]1[C@@H]1CC[C@H]2O1 (some centres undefined) |  |  |  |  |  |  |  |  |  | inhibition of growth at 100 µM [10]: 80%; inhibition of growth at 100 µM (NCI-H460 [11]): 9%; inhibition of growth at 100 µM (A-431 [12]): 18%; inhibition of growth at 100 µM (A2780 [13]): 26%; inhibition of growth at 100 µM (HT-29 [14]): 70%; inhibition of growth at 100 µM (DU-145 [15]): 17%; inhibition of growth at 100 µM [16]: 23%; inhibition of growth at 100 µM (SW480 [17]): 17%; inhibition of growth at 100 µM (MCF7 [18]): 27%
CCOP(=O)(OCC)OCCCO[C@H]1OC(=O)[C@H]2[C@@H]1[C@@H]1CC[C@H]2O1 | 84 µM | 17 µM | 22 µM | 20 µM | 87 µM | 9 µM | > 100 µM | 43 µM | 9 µM | 
O=C1O[C@H](OCCCOP(=O)(Oc2ccccc2)Oc2ccccc2)[C@@H]2[C@H]1[C@H]1CC[C@@H]2O1 | > 100 µM | 40 µM | > 100 µM | > 100 µM | > 100 µM | > 100 µM | > 100 µM | 40 µM | > 100 µM | 
O=C1O[C@H](OCCCOP(=O)(OCC(Cl)(Cl)Cl)OCC(Cl)(Cl)Cl)[C@@H]2[C@H]1[C@H]1CC[C@@H]2O1 | > 100 µM | 37 µM | 81 µM | 89 µM | > 100 µM | > 100 µM | > 100 µM | 41 µM | > 100 µM | 
O=C1O[C@H](OCCCOP(=O)(O)O)[C@@H]2[C@H]1[C@H]1CC[C@@H]2O1 | 65 µM | 42 µM | 33 µM | 45 µM | 52 µM | 65 µM |  | 57 µM | 67 µM | 
O=C1O[C@H](OCC2CO2)[C@@H]2[C@H]1[C@H]1CC[C@@H]2O1 (stereo in doubt; 19) |  |  |  |  |  |  |  |  |  | growth inhibition (GI) [10]: 75%; inhibition of growth at 100 µM (NCI-H460 [11]): 11%; inhibition of growth at 100 µM (A-431 [12]): 35%; growth inhibition (GI) (A2780 [13]): 46%; growth inhibition (GI) (HT-29 [14]): 69%; inhibition of growth at 100 µM (DU-145 [15]): 33%; growth inhibition (GI) (SW480 [17]): 32%; growth inhibition (GI) (MCF7 [18]): 37%
O=C1O[C@H](OCC2CO2)[C@@H]2[C@H]1[C@H]1CC[C@@H]2O1 (stereo in doubt; 20) |  |  |  |  |  |  |  |  |  | inhibition of growth at 100 µM [10]: 59%; growth inhibition (GI) (NCI-H460 [11]): 7%; growth inhibition (GI) (A-431 [12]): 18%; growth inhibition (GI) (A2780 [13]): 83%; inhibition of growth at 100 µM (HT-29 [14]): 52%; growth inhibition (GI) (DU-145 [15]): 21%; inhibition of growth at 100 µM [16]: 42%; inhibition of growth at 100 µM (SW480 [17]): 16%; inhibition of growth at 100 µM (MCF7 [18]): 43%
O=C1O[C@@H](OCC2CO2)[C@@H]2[C@H]1[C@H]1CC[C@@H]2O1 (stereo in doubt; 21) |  |  |  |  |  |  |  |  |  | growth inhibition (GI) [10]: 73%; inhibition of growth at 100 µM (NCI-H460 [11]): 7%; inhibition of growth at 100 µM (A-431 [12]): 22%; inhibition of growth at 100 µM (A2780 [13]): 42%; growth inhibition (GI) (HT-29 [14]): 68%; inhibition of growth at 100 µM (DU-145 [15]): 25%; growth inhibition (GI) [16]: 35%; growth inhibition (GI) (SW480 [17]): 23%; growth inhibition (GI) (MCF7 [18]): 33%
O=C1O[C@@H](OCC2CO2)[C@@H]2[C@H]1[C@H]1CC[C@@H]2O1 (stereo in doubt; 22) |  |  |  |  |  |  |  |  |  | inhibition of growth at 100 µM [10]: 76%; growth inhibition (GI) (NCI-H460 [11]): 14%; growth inhibition (GI) (A-431 [12]): 28%; inhibition of growth at 100 µM (HT-29 [14]): 74%; growth inhibition (GI) (DU-145 [15]): 30%; inhibition of growth at 100 µM [16]: 38%; inhibition of growth at 100 µM (SW480 [17]): 28%; inhibition of growth at 100 µM (MCF7 [18]): 40%
O=C1OC(=O)C2C3CCC(O3)C12 (centres undefined) [DEMETHYL-CANTHARIDIN] | 90 µM | 23 µM | 27 µM | 34 µM | 72 µM | 41 µM | > 100 µM | 23 µM | 36 µM | 

Continued, in another order:

GI50 (DU-145 [2]) | GI50 (HT-29 [3]) | GI50 (A2780 [4]) | GI50 (MCF7 [5]) | GI50 (A-431 [6]) | GI50 (SW480 [7]) | GI50 (NCI-H460 [9]) | SMILES | GI50 [1] | GI50 [8] | also measured
> 100 µM |  |  | > 100 µM | > 100 µM |  | > 100 µM | C=CCO[C@H]1OC(=O)[C@H]2[C@@H]1[C@@H]1CC[C@H]2O1 |  |  | 
> 100 µM |  | > 100 µM | > 100 µM | > 100 µM | > 100 µM | > 100 µM | C=CCO[C@@H]1OC(=O)[C@H]2[C@@H]1[C@@H]1CC[C@H]2O1 |  | > 100 µM | 
> 100 µM | 42 µM | 57 µM | 77 µM | > 100 µM | 93 µM | > 100 µM | C/C=C/CO[C@H]1OC(=O)[C@H]2[C@@H]1[C@@H]1CC[C@H]2O1 | 55 µM | 84 µM | 
> 100 µM | 31 µM | > 100 µM | > 100 µM | > 100 µM | > 100 µM | > 100 µM | C/C=C/CO[C@@H]1OC(=O)[C@H]2[C@@H]1[C@@H]1CC[C@H]2O1 | 35 µM | 63 µM | 
> 100 µM | 77 µM | > 100 µM | > 100 µM | > 100 µM | > 100 µM | > 100 µM | CCO[C@H]1OC(=O)[C@H]2[C@@H]1[C@@H]1CC[C@H]2O1 | 49 µM | > 100 µM | 
> 100 µM | 32 µM | 20 µM | 27 µM | 68 µM | 39 µM | > 100 µM | CCCCCO[C@H]1OC(=O)[C@H]2[C@@H]1[C@@H]1CC[C@H]2O1 | 37 µM | 38 µM | 
> 100 µM | 19 µM | > 100 µM | > 100 µM | > 100 µM | 94 µM | > 100 µM | CC(C)O[C@H]1OC(=O)[C@H]2[C@@H]1[C@@H]1CC[C@H]2O1 | 21 µM | 44 µM | 
> 100 µM | 52 µM | > 100 µM | > 100 µM | > 100 µM | > 100 µM | > 100 µM | CC(C)(C)O[C@H]1OC(=O)[C@H]2[C@@H]1[C@@H]1CC[C@H]2O1 | 48 µM | > 100 µM | 
> 100 µM | 50 µM | > 100 µM | > 100 µM | > 100 µM | > 100 µM | > 100 µM | CCCCOC1OC(=O)[C@H]2[C@@H]1[C@@H]1CC[C@H]2O1 (single isomer, unassigned) | 32 µM | 93 µM | 
